Bioassay records from PubChem.
The list is not random: actives were taken first. Their share in the collection is about 5.9%.
DAT uptake mod: changed human dopamine transporter uptake under cocaine IC80. Q01959. LLC-PK1 hDAT cells, [14C]-dopamine uptake with cocaine IC80; actives deviate in either direction. B-score at 10 µM. 110,000 compounds, 1.3% hits;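 active = Z score or B-score, a plate-position-corrected score, falls beyond the plate's 99.7% confidence bounds, in either direction; inactive = both scores lie inside the 99.7% bounds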;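 note: scored against the spread of the other compound wells on the same plate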
Rev-RRE block: HIV Rev-RRE protein-RNA interaction inhibition; Rev peptide-RRE RNA binding, FRET; inhibition, % at 8 µM; 97,000 compounds, 0.79% hits;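 active = inhibition above the screen-wide mean plus 3 SD, cut at about 35% in these data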;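 note: 0% = median DMSO wells and 100% = median Neomycin B control wells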
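Assay system: Labelled RRE RNA duplex and labelled Rev peptide | Times: 5 min preincubation and 15 min binding, 25 °C | Detection: FRET, ex 480 nm, em 540 and 671 nm | Evaluation: % inhibition of FRET ratio versus controls | Benchmarks: DMSO wells as 0% and neomycin B wells as 100% inhibition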
Phagocyt inh: macrophage phagocytosis inhibition; J774A.1 macrophage IgG-bead phagocytosis, imaging; 110,000 compounds, 0.07% hits; inhibition, % at 5 µM; AID 1029;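 active = inhibition above the mean of the plate negative controls plus 5 SD, cut at about 13% in these data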;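 note: phagocytic index as fraction of beads internalized from green versus red external bead signal; plate controls were DMSO negative control for no effect and cytochalasin-D positive control for full effect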
Cav32 inh: human Cav3.2 channel inhibition, primary screen | O95180 | Cav3.2-expressing cells, Fluo-4 calcium fluorescence FDSS; stronger effect = lower value | B-score at 10 µM | 100,000 compounds, 4% hits | AID 449739;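 active = single-dose well whose peak fluorescence ratio is a statistical outlier from its plate by either plate-standardised score or position-corrected B-score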
Measles CPE: protection of cells from measles virus; Measles virus-infected cells, CPE protection, absorbance; protection (pct of control), % at 4 µM; 140,000 compounds, 1.5% hits; in the data active = protection mostly above about 24%, no sharp cut-off; inactive = mostly below about 26%
Pyk2 oligo antag: antagonists of human Pyk2 oligomerization; Q14289; Q293 cells, Pyk2 FERM NanoBiT luminescence; stronger effect = lower value; z-score (the deposit names both 25 µM and 10 µM); 99,000 compounds, 0.83% hits; AID 1347419;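 active = Z-score of -3 or lower, scaled per plate to the spread of control and sample wells; inactive = z-score above -3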;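 note: negative z-score means lost luminescence so less FERM oligomerization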
Target sequence (Q14289 whole entry, looked up): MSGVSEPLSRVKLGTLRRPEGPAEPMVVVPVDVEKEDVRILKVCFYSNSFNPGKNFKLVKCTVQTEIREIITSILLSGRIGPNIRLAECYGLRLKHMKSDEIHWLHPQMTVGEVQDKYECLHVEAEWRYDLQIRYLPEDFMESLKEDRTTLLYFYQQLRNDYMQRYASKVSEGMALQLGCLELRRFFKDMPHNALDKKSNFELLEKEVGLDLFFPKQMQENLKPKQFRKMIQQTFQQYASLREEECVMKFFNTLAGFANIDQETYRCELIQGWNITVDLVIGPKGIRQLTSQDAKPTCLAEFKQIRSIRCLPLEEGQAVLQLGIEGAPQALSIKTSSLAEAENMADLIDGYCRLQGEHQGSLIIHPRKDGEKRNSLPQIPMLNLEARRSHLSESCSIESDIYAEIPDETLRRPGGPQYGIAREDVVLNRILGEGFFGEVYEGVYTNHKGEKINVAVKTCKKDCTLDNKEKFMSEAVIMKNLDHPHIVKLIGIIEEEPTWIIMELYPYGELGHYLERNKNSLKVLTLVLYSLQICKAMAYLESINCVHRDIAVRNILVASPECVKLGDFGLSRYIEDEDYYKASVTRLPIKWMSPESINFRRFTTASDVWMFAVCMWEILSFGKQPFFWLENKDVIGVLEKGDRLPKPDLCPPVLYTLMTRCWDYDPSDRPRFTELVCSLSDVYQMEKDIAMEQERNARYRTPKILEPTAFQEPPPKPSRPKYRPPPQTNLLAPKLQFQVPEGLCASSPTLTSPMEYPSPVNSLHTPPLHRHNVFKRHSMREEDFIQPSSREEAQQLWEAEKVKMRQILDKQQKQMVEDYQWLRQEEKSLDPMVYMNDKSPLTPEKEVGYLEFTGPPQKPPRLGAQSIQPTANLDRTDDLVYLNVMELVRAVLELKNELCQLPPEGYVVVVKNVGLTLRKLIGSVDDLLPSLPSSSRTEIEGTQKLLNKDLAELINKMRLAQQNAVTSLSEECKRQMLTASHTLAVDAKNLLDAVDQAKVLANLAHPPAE
The depositor's hits bear a star; nt = not tested or not shown; [ ] = remark or other dose.

SMILES | DAT uptake mod | Rev-RRE block | Phagocyt inh | Cav32 inh | Measles CPE | Pyk2 oligo antag
C/C(O)=C\c1nc2ccccc2oc1=O | -0.042 | -1 | nt | 0.031 | 28* | 0.2
COc1ccc(CNC(=O)C(c2cccs2)N(Cc2ccco2)C(=O)Cc2cccs2)cc1 (stereo not given) | -0.45 | 7 | nt | -7.2* | 25 | -0.76
O=C(OCn1nnc2ccccc2c1=O)c1cc(-c2ccccc2)nc2ccccc12 | nt | nt | -2 | nt | 5 | nt
COC(=O)c1ccc(Cl)c(NC(=O)CN(c2ccccc2)S(=O)(=O)c2ccc(OC)cc2)c1 | nt | nt | -11 | nt | 10 | nt
CCOC(=O)C1=C(CC)Nc2ccccc2N=C1NC(=O)Nc1ccc(Cl)c(Cl)c1 | 0.0007 | 5 | -1 | -3.8 | 7 | -4.1*
Cn1cnnc1SCc1ccc(C(=O)N=Nc2c(O)n(C)c3ccccc23)cc1 | nt | nt | -10 | nt | 7 | -0.2
Cn1c2ccccc2c(=O)c2c(=O)n(C3CCCCC3)c(-c3cccs3)nc21 | -0.76 | 19 | nt | -4.3* | 5 | -1.2
COC(=O)[C@@]1(Cc2ccc(F)cc2)[C@H]2c3cc(C(=O)N4CCCC4)n(CCc4c[nH]c5ccc(OC)cc45)c3C[C@H]2CN1C(=O)c1ccccc1 | nt | nt | nt | nt | 2 | nt
CC(C)Cn1c(C(C)C)nc([N+](=O)[O-])c1Sc1ccc(Cl)cn1 | 1.1 | 7 | nt | -5.8* | 17 | -0.86
Cc1cc(Oc2ccccc2)nc(SCC(=O)Nc2ccc(Cl)cc2Cl)n1 | 0.03 | 1 | 1 | -5.8* | 4 | -0.88
COc1ccc(N2CCN(C(=O)NC34CC5CC(CC(C5)C3)C4)CC2)cc1 | -7.6* | -2 | 1 | 0.0098 | 24 | -0.74
Cc1cc(C(=O)Cn2nnc3ccccc3c2=O)c(C)n1Cc1cccs1 | 1.3 | 1 | -1 | -3.5* | 9 | 0.34
CCCC(=O)NC(c1ccco1)c1c(O)ccc2ccccc12 (stereo not given) | 0.05 | 1 | 1 | -1.3 | 4 | -1.3
O=C(CSc1nc2ccccc2c(=O)n1-c1ccccc1)N1CCN(CCO)CC1 | -0.26 | 0 | -1 | 0.14 | 43 | 0.86
Nc1cc(N)nc(SCC(=O)NCC2CCCO2)n1 (stereo not given) | -0.41 | 7 | 0 | -0.087 | 31* | -0.34
COc1ccc(C2C(C(=O)c3cccs3)=C(O)C(=O)N2c2nncs2)cc1 (stereo not given) | 0.61 | 102*[fluorescence artefact?] | 1 | -1.5 | 13 | 0.47
CCO[C@@H]1OC(C(=O)O)=C[C@H](c2ccc3c(c2)OCO3)[C@H]1CCCO | -0.86 | nt | nt | 0.21 | nt | nt
COc1ccc(C2CC(c3ccc(Cl)cc3)=NN2C(=O)c2cccc([N+](=O)[O-])c2)cc1 (stereo not given) | nt | nt | nt | nt | 2 | nt
Cc1cccc(C(=O)c2c[nH]cc2-c2ccccc2)c1 | nt | nt | 0 | nt | 13 | nt
CC(C)Nc1nc(NC(C)C)nc(N(C#N)CCOc2ccc(Cl)cc2Cl)n1 | -0.91 | 1 | nt | -5* | 2 | -2.5
CCOC(=O)CC1=C(C(=O)OCC)C(c2ccc(C)o2)C(C#N)=C(N)O1 (stereo not given) | -0.87 | 16 | -4 | 0.94 | 10 | -0.17
COCCCn1c(=NC(=O)c2ccncc2)c(C#N)cc2c(=O)n3cccc(C)c3nc21 | 0.59 | nt | 2 | -2.5 | 5 | -0.3
Cc1ccc(C)c(NC(=O)CSc2nnc(-c3n[nH]c4ccccc34)o2)c1 | nt | nt | 1 | nt | 12 | nt
COc1ccc(-n2nc(C(=O)Nc3nc4ccc(OC)cc4s3)c3ccccc3c2=O)cc1 | nt | nt | -8 | nt | 6 | nt
Cc1ccc(C(=O)CCNc2ccc(Cl)cc2)o1 | -0.68 | 1 | 2 | -0.91 | 4 | -0.55
SMILES | DAT uptake mod | Rev-RRE block | Phagocyt inh | Cav32 inh | Measles CPE | Pyk2 oligo antag
C/C(=N/NC(=O)CNC(=O)Cc1ccccc1)c1ccco1 | nt | nt | -5 | nt | 14 | nt
CCNc1nc(NCC)n2c(SC(C(=O)Nc3cc(C)ccc3OC)c3ccccc3)nnc2n1 (stereo not given) | nt | nt | -12 | nt | 8 | -2.2
CCN(CC(=O)N1CCN(c2ccccc2)CC1)S(=O)(=O)c1ccc(C)cc1 | nt | nt | -4 | nt | 63* | nt
O=c1oc2ccccc2c2c1ncn2C1CCCCC1 | 0.045 | 9 | -5 | -3.6 | 38* | 1.1
CCOC(=O)c1c(NS(=O)(=O)Cc2ccccc2)sc2c1CCCC2 | -0.5 | -4 | 0 | -4.2* | 6 | -0.01
Nc1c2c(nc3ccc(Br)cc13)N(Cc1ccccc1)CC2 | nt | nt | -9 | nt | 28* | nt
N/C(=N\S(=O)(=O)c1cccs1)c1ccccc1 | 0.37 | 5 | 1 | nt | 17 | -0.16
